Results on two molecules are retold here after ChEMBL document CHEMBL1143932, “Biochemical and biological properties of 5-bromotubercidin: differential effects on cellular DNA-directed and viral RNA-directed RNA synthesis” (Bioorg Med Chem, 2008).

Active and inactive are the calls of the source. No cut-off for these calls is given here.

The species named for assay [1] is Oryctolagus cuniculus. Put plainly: Activity of rabbit liver adenosine kinase. The method, boiled down:
(§1)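 Adenosine kinase partially purified from rabbit liver. Assay in 20 mM KPO4 pH 5.8 with 0.7 mM ATP, 0.25 mM phosphoenol pyruvate, 0.5 mM MgCl2, 50 mM KCl, pyruvate kinase and 7–70 µM radioactive nucleoside substrate, at 25 °C. Reaction stopped with 0.25 M perchloric acid. Nucleotides separated by paper electrophoresis at pH 3.5 and counted by scintillation. Km, Ki and relative Vmax (adenosine = 100) derived.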

For assay [2], the species on record is Oryctolagus cuniculus. Put plainly: Activity of rabbit liver adenosine kinase relative to adenosine. An outline of the steps: as §1
The subject of another assay is L2. Put plainly: Growth inhibition of mouse L2 cells at 15 uM.

On to `Nc1ncnc2c1ncn2[C@@H]1O[C@H](CO)[C@@H](O)[C@H]1O`, for which, in the assay listed under Oryctolagus cuniculus [1], the Km amounted to 5.5 µM and the maximal velocity (Vmax) amounted to 3.13 µM/min.
For `Nc1ncnc2c1ccn2[C@@H]1O[C@H](CO)[C@@H](O)[C@H]1O`, in the assay listed under Oryctolagus cuniculus [2], the Activity is 114. Besides, the outcome with L2 was Active. Moreover, in the assay filed under Oryctolagus cuniculus [1], the Michaelis-Menten constant (Km) was found to be 9.5 µM and the Vmax stood at 3.57 µM/min.
